Laboratory results published in ChEMBL document CHEMBL4196046, “Design, synthesis, and structure-activity-relationship of a novel series of CXCR4 antagonists” (Eur J Med Chem, 2018).
Calls of active or inactive are those of the source. The calls are words filed in the database; no cut-off is given here.

Experiments:
[1] = target: T1, C-X-C chemokine receptor type 4 (Homo sapiens, UniProt P61073); assay: Displacement of 12G5-CXCL12 from CXCR4 in human HPBALL cells after 3 hrs by FACS analysis; assay type: cell-based
[2] = target: T1, C-X-C chemokine receptor type 4; assay: Antagonist activity at CXCR4 in human CD4+ T cells assessed as inhibition of CXCL12-mediated cytosolic calcium level preincubated with compounds followed by CXCL12 stimulation by calcium 4 dye-based FLIPR assay; assay type: functional, cell-based
[3] = target: T1, C-X-C chemokine receptor type 4; assay: Antagonist activity at CXCR4-mediated chemotaxis in human MDA-MB-231 cells assessed as inhibition of CXCL12-induced cell invasion at 100 nM after 24 hrs by crystal violet staining-based microscopic matrigel assay; assay type: functional
Procedure, shortened: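 MDA-MB-231 cells (1 × 10⁵ cells/well) plus compound (100 nM) in upper chamber of 8-µm-pore Boyden inserts coated with 50mg/L Matrigel; CXCL12 in serum-free medium in lower chamber as chemoattractant. After 24 h, non-invaded cells wiped off; invaded cells fixed in cold methanol, crystal violet stained, counted in 10 random fields (100×). Three independent experiments; t-test vs control.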

[4] = target: T1, C-X-C chemokine receptor type 4; assay: Potency index, ratio of AMD3100 IC50 to compound IC50 for CXCR4 in human CD4+ T cells; assay type: cell-based
MDA-MB-231 = assay: Antiproliferative activity against human MDA-MB-231 cells at 400 nM after 24 to 48 hrs by MTT assay; assay type: functional, cell-based
Procedure, shortened: (§1)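 Cells seeded at 5 × 10³ cells/well, treated with compound, incubated at 37 °C, 5% CO₂ (48 h in methods; 24 h in figure legend), then 4 h with MTT reagent; formazan dissolved in DMSO, absorbance at 570 nm. Mean±SD of three independent experiments.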

MCF7 = assay: Antiproliferative activity against human MCF7 cells at 400 nM after 24 to 48 hrs by MTT assay; assay type: functional, cell-based; procedure, shortened: as §1
[5] = Antiproliferative activity against HOSEC at 400 nM after 24 to 48 hrs by MTT assay; conditions: human, 0.4 µM; procedure, shortened: as §1
CYP3A4 = CYP3A4 (Homo sapiens, UniProt P08684); assay: Inhibition of CYP3A4 in human liver microsomes at 10 uM using midazolam as substrate preincubated for 10 min followed by NADPH addition measured after 10 mins by LC-MS/MS analysis relative to control; assay type: ADME; conditions: probe midazolam
CYP2D6 = CYP2D6 (Homo sapiens, UniProt P10635); assay: Inhibition of CYP2D6 in human liver microsomes at 10 uM using dextromethorphan as substrate preincubated for 10 min followed by NADPH addition measured after 10 mins by LC-MS/MS analysis relative to control; assay type: ADME; conditions: probe dextromethorphan
[6] = target: Voltage-gated inwardly rectifying potassium channel KCNH2 (Homo sapiens, UniProt Q12809); assay: Inhibition of human ERG expressed in CHO cells after 4 mins at -80 mV holding potential by Qpatch assay; assay type: cell-based
[7] = Apparent permeability across apical to basolateral side in human Caco2 cells at 2 uM by LC-MS/MS method; assay type: ADME, cell-based; conditions: Caco-2
[8] = Efflux ratio of apparent permeability across basolateral to apical over apical to basolateral side in human Caco2 cells at 2 uM by LC-MS/MS method; assay type: ADME, cell-based; conditions: Caco-2
[9] = Intrinsic clearance in human liver microsomes at 1 uM preincubated for 10 mins followed by NADPH addition measured after 30 to 60 mins by LC-MS/MS method; assay type: ADME, microsome; conditions: read-out: CLH
[10] = Intrinsic clearance in mouse liver microsomes at 1 uM preincubated for 10 mins followed by NADPH addition measured after 30 to 60 mins by LC-MS/MS method; assay type: ADME, microsome; conditions: read-out: CLH
[11] = Half life in human liver microsomes at 1 uM preincubated for 10 mins followed by NADPH addition measured after 30 to 60 mins by LC-MS/MS method; assay type: ADME, microsome
[12] = Half life in mouse liver microsomes at 1 uM preincubated for 10 mins followed by NADPH addition measured after 30 to 60 mins by LC-MS/MS method; assay type: ADME, microsome

T1 sequence (P61073 whole entry): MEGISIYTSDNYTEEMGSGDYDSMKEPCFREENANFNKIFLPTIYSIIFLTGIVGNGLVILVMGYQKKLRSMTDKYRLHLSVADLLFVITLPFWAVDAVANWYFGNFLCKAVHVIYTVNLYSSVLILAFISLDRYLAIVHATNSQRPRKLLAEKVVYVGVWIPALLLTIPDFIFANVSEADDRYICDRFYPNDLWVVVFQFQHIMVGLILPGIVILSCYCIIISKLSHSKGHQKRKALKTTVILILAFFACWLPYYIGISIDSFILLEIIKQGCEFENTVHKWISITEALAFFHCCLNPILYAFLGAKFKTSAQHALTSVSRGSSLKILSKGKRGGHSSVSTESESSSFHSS
Sequence of CYP3A4 (P08684 whole entry): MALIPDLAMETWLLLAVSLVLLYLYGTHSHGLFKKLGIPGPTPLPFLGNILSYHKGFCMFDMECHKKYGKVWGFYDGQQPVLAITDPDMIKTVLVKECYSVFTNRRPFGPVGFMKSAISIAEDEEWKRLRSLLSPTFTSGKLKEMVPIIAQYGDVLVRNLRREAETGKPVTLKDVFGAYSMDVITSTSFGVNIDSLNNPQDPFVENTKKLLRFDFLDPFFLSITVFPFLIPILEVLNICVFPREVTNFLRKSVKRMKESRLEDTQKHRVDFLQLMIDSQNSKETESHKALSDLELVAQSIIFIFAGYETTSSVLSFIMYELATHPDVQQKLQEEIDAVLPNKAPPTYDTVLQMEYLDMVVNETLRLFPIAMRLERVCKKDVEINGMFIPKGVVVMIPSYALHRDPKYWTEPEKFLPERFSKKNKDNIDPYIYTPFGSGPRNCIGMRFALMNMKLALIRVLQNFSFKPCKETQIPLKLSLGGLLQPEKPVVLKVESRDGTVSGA
Sequence of Voltage-gated inwardly rectifying potassium channel KCNH2 (Q12809 whole entry): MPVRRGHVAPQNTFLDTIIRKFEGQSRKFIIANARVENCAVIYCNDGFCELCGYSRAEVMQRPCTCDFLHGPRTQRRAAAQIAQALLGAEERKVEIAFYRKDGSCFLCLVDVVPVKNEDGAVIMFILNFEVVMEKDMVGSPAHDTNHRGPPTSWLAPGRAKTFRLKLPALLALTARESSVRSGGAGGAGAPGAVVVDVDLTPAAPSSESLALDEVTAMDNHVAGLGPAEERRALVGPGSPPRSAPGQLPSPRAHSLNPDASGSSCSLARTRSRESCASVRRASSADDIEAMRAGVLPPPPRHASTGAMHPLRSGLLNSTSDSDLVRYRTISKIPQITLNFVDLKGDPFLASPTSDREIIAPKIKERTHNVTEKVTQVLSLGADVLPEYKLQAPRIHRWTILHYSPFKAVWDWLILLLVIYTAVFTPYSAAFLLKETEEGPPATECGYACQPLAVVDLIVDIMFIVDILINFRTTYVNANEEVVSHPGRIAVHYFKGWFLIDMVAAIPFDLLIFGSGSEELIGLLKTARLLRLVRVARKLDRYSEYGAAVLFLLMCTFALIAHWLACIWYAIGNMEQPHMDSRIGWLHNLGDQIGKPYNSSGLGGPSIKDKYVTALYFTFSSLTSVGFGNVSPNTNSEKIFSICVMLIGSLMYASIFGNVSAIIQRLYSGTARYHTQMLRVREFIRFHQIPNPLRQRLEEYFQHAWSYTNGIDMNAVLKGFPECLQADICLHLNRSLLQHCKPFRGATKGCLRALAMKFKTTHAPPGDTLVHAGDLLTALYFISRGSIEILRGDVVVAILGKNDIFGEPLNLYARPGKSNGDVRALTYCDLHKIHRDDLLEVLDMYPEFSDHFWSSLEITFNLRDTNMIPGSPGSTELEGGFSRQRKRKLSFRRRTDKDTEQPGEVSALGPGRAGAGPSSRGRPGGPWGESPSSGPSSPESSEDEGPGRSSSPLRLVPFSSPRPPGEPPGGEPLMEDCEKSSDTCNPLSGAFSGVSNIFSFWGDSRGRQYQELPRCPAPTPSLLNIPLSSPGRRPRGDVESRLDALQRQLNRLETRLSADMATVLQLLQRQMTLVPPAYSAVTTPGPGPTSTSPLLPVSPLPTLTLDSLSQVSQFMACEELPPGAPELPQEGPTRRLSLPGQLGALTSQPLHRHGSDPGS
Sequence of CYP2D6 (P10635 whole entry): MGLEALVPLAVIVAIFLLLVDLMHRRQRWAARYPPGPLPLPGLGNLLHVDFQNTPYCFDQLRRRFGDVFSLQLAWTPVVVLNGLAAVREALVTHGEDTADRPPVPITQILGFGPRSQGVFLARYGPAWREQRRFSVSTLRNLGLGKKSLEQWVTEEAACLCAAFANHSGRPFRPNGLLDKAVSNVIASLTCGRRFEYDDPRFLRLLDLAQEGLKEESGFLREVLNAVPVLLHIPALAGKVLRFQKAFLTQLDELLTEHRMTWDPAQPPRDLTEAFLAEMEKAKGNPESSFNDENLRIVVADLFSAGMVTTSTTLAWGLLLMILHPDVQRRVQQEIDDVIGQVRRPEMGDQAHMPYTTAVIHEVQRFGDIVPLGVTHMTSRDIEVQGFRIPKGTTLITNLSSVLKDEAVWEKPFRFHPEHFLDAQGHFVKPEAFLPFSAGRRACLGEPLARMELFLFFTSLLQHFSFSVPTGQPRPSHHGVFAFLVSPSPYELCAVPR

CN1CCN(c2nccc(CN(C)C3CCCc4cccnc43)n2)CC1 (stereo unspecified)
IC50 [1]: > 10000 nM

CN1CCN(c2cc(CN(C)[C@@H]3CCCc4cccnc43)ncn2)CC1
IC50 [1]: 1300 nM
IC50 [2]: 68 nM

CN(Cc1cc(N2CCN(CC3CC3)CC2)ncn1)C1CCCc2cccnc21 (stereo unspecified)
IC50 [1]: 1050 nM

CN1CCN(c2cc(CN(CCCCN)C3CCCc4cccnc43)ncn2)CC1 (stereo unspecified)
IC50 [1]: 18 nM

c1cc(CN2CCCNCCNCCCNCC2)ccc1CN1CCCNCCNCCCNCC1
inhibition [3]: Active

CN1CCN(c2cc(CN(CCCCNC(=O)OC(C)(C)C)C3CCCc4cccnc43)ncn2)CC1 (stereo unspecified)
IC50 [1]: 18 nM

CN(C)CCN(C)c1cc(CN(C)C2CCCc3cccnc32)ncn1 (stereo unspecified)
IC50 [1]: 1020 nM

CN1CCN(c2cccc(CN(C)C3CCCc4cccnc43)n2)CC1 (stereo unspecified)
IC50 [1]: > 10000 nM

CN(C)c1cc(CN(C)C2CCCc3cccnc32)ncn1 (stereo unspecified)
IC50 [1]: > 10000 nM

CN1CCN(c2cc(CN(C)C3CCCc4cccnc43)ncn2)CC1.Cl (stereo unspecified)
IC50 [1]: 54 nM
inhibition [3]: Active
IC50 [2]: 2.3 nM
Ratio IC50 [4]: 8
Activity (MDA-MB-231): inactive
Activity (MCF7): inactive
Activity [5]: Non-Toxic
inhibition at 10 min, 10 µM (CYP3A4): 9%
inhibition at 10 min, 10 µM (CYP2D6): 3%

CN(Cc1cc(N2CCNCC2)ncn1)C1CCCc2cccnc21 (stereo unspecified)
IC50 [1]: 2600 nM

CN1CCN(c2ccnc(CN(C)C3CCCc4cccnc43)c2)CC1 (stereo unspecified)
IC50 [1]: 200 nM

CN(Cc1cc(N2CCN(C(=O)OC(C)(C)C)CC2)ncn1)C1CCCc2cccnc21 (stereo unspecified)
IC50 [1]: > 10000 nM

CN1CCN(c2cc(CN(C)[C@H]3CCCc4cccnc43)ncn2)CC1
IC50 [1]: 88 nM
IC50 [2]: 0.73 nM
IC50 [6]: > 30000 nM
Papp A→B at 2 µM [7]: 15 ×10⁻⁶ cm/s
efflux ratio at 2 µM [8]: 1.5
CLint scaled at 1 µM [9]: 226 mL/min/kg
CLint scaled at 1 µM [10]: 3860 mL/min/kg
half-life at 1 µM [11]: 7.7 min
half-life at 1 µM [12]: 1.4 min

CN(Cc1cc(NCCN2CCOCC2)ncn1)C1CCCc2cccnc21 (stereo unspecified)
IC50 [1]: 640 nM

CN(Cc1cc(N2CCN(CCO)CC2)ncn1)C1CCCc2cccnc21 (stereo unspecified)
IC50 [1]: 290 nM

CN1CCCN(c2cc(CN(C)C3CCCc4cccnc43)ncn2)CC1 (stereo unspecified)
IC50 [1]: 170 nM

CN(C)C1CCN(c2cc(CN(C)C3CCCc4cccnc43)ncn2)C1 (stereo unspecified)
IC50 [1]: 150 nM

CCN1CCN(c2cc(CN(C)C3CCCc4cccnc43)ncn2)CC1 (stereo unspecified)
IC50 [1]: 320 nM

CN(C)C1CCN(c2cc(CN(C)C3CCCc4cccnc43)ncn2)CC1 (stereo unspecified)
IC50 [1]: 630 nM

CN(Cc1ccncn1)C1CCCc2cccnc21 (stereo unspecified)
IC50 [1]: > 10000 nM

CN1CCN(c2cc(CN(C)C3CCCc4cccnc43)ccn2)CC1 (stereo unspecified)
IC50 [1]: > 10000 nM

CC(C)N1CCN(c2cc(CN(C)C3CCCc4cccnc43)ncn2)CC1 (stereo unspecified)
IC50 [1]: 210 nM

CN1CCN(c2ccnc(CN(C)C3CCCc4cccnc43)n2)CC1 (stereo unspecified)
IC50 [1]: 180 nM
